Active and inactive are the calls of the source. The rule behind the calls is not given here.
Assays:
[1] = Inhibition of KIX-RLucC fused CBP (unknown origin) binding to KID-RLucN fused CREB (unknown origin) transfected in human HEK293 cells preincubated with compound 30 mins before forskolin addition and measured after 90 mins in presence of coelenterazine by split Renilla luciferase complementation assay
KG-1 = experiment: Cytotoxicity against human KG1 cells incubated for 3 days by CellTiter-Glo luminescent assay; assay type: functional, cell-based; conditions: KG-1, 72 h
Summary of the method: (§1)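 CellTiter-Glo viability read-out on leukemia cell lines. IC50 reported as the average of triplicates.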

HL-60 [2] = experiment: Cytotoxicity against human HL60 cells incubated for 3 days by CellTiter-Glo luminescent assay; assay type: functional, cell-based; conditions: HL-60, 72 h
Summary of the method: as §1

Jurkat = experiment: Cytotoxicity against human Jurkat cells incubated for 3 days by CellTiter-Glo luminescent assay; assay type: functional, cell-based; conditions: 72 h
Summary of the method: as §1

[3] = AUC (0 to infinity) in NSG mouse at 2 mg/kg, iv measured after 7 to 150 mins by LC/MS/MS analysis; assay type: ADME, organism-based; design: dose 2 mg/kg, time infinity, route intravenous; conditions: in vivo
Summary of the method: (§2)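 Single IV dose of 2 mg/kg to NSG mice (NOD.Cg-Prkdc scid Il2rg tm1Wjl/SzJ), vehicle DMSO/Kolliphor EL/water (3/5/82). Compound levels measured in plasma at various times after injection. PK parameters derived from the plasma time-concentration profiles.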

[4] = Apparent volume of distribution in NSG mouse at 2 mg/kg, iv measured after 7 to 150 mins by LC/MS/MS analysis; assay type: ADME, organism-based; conditions: in vivo
Summary of the method: as §2

[5] = AUC (0 to t) in NSG mouse at 2 mg/kg, iv measured after 7 to 150 mins by LC/MS/MS analysis; assay type: ADME, organism-based; conditions: in vivo
Summary of the method: as §2

Bone marrow cell = experiment: Cytotoxicity against human bone marrow cells incubated for 3 days by CellTiter-Glo luminescent assay; assay type: cell-based; conditions: 72 h
[6] = Plasma concentration in NSG mouse at 2 mg/kg, iv measured after 7 to 150 mins by LC/MS/MS analysis; assay type: ADME, organism-based; conditions: in vivo
Summary of the method: as §2

[7] = Volume of distribution at steady state in NSG mouse at 2 mg/kg, iv measured after 7 to 150 mins by LC/MS/MS analysis; assay type: ADME, organism-based; conditions: in vivo
Summary of the method: as §2

[8] = Metabolic stability in human liver microsomes assessed as half life in presence of NADPH by LC-MS/MS analysis; assay type: ADME, Microsome
[9] = MRT (0 to infinity) in NSG mouse at 2 mg/kg, iv measured after 7 to 150 mins by LC/MS/MS analysis; assay type: ADME, organism-based; conditions: in vivo
Summary of the method: as §2

[10] = Elimination half life in NSG mouse at 2 mg/kg, iv measured after 7 to 150 mins by LC/MS/MS analysis; assay type: ADME, organism-based; conditions: in vivo, read-out: beta t1/2 (converted)
Summary of the method: as §2

[11] = Metabolic stability in mouse liver microsomes assessed as half life in presence of NADPH by LC-MS/MS analysis; assay type: ADME, Microsome
NALM-6 = experiment: Cytotoxicity against human NALM6 cells incubated for 3 days by CellTiter-Glo luminescent assay; assay type: functional, cell-based; conditions: NALM-6, 72 h
Summary of the method: as §1

HL-60 [12] = experiment: Induction of cell cycle arrest in human HL60 cells assessed as accumulation at G1 phase at 1 uM incubated for 1 day by DAPI staining based flow cytometric analysis (reference value: 48.37 +/- 0.15%); assay type: functional
HL-60 [13] = experiment: Induction of apoptosis in human HL60 cells assessed as early apoptotic cells at 1 uM incubated for 1 day by AnnexinV/DAPI double staining based flow cytometric analysis (reference value: 3.2 +/- 0.1%); assay type: functional
Homo sapiens [14] = organism: Homo sapiens; experiment: Inhibition of CREB in human HL60 cells assessed as downregulation of POLD2 gene expression at 1 uM incubated for 1 day by RT-qPCR analysis; assay type: cell-based
Summary of the method: (§3)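 HL60 cells given 1 μM compound for 1 d. RFC3 and POLD2 mRNA measured by RT-qPCR and normalized to 7SL lncRNA. Results given as mean of three independent experiments ± SEM.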

HL-60 [15] = experiment: Induction of apoptosis in human HL60 cells assessed as PARP cleavage level at 1 uM incubated for 1 day by DAPI staining based flow cytometric analysis (reference value: 1.2 +/- 0.1%); assay type: functional
Homo sapiens [16] = organism: Homo sapiens; experiment: Inhibition of CBP KIX domain (unknown origin) binding to BODIPY-labeled phosphorylated CREB KID domain (unknown origin) interaction pre-incubated for 30 mins by fluorescence polarization assay
Summary of the method: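 Fluorescence polarization with BODIPY-labeled phosphorylated CREB KID domain and the CBP KIX domain. Polarization reports the degree of KIX-KID binding.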

[17] = Clearance in NSG mouse at 2 mg/kg, iv measured after 7 to 150 mins by LC/MS/MS analysis; assay type: ADME, organism-based; conditions: in vivo
Summary of the method: as §2

HL-60 [18] = experiment: Induction of cell cycle arrest in human HL60 cells assessed as G2 phase at 1 uM incubated for 1 day by DAPI staining based flow cytometric analysis (reference value: 21.4 +/- 0.42%); assay type: functional
Homo sapiens [19] = organism: Homo sapiens; experiment: Inhibition of CREB in human HL60 cells assessed as downregulation of RFC3 gene expression at 1 uM incubated for 1 day by RT-qPCR analysis; assay type: cell-based
Summary of the method: as §3

HL-60 [20] = experiment: Induction of cell cycle arrest in human HL60 cells assessed as M phase at 1 uM incubated for 1 day by DAPI staining based flow cytometric analysis (reference value: 2.64 +/- 0.06%); assay type: functional
HL-60 [21] = experiment: Induction of cell cycle arrest in human HL60 cells assessed as S phase at 1 uM incubated for 1 day by DAPI staining based flow cytometric analysis (reference value: 27.5 +/- 0.57%); assay type: functional
HL-60 [22] = experiment: Induction of apoptosis in human HL60 cells assessed as late apoptotic cells at 1 uM incubated for 1 day by AnnexinV/DAPI double staining based flow cytometric analysis (reference value: 1.2 +/- 0.03%); assay type: functional
HL-60 [23] = experiment: Induction of cell cycle arrest in human HL60 cells assessed as cyclin B expression in G2 phase by measuring as fluorescence intensity level at 1 uM incubated for 1 day by flow cytometric analysis (reference value: 1196.33 +/- 40.48); assay type: functional

SMILES	IC50 [1] [nM]	half-life [8] [min]	half-life [11] [min]	IC50 (KG-1) [nM]	IC50 (HL-60 [2]) [nM]	IC50 (Jurkat) [nM]	IC50 (NALM-6) [nM]	further results
COc1cccc(O)c1C(=O)Nc1ccc(C#N)cc1	> 7000	–	–	> 10000	> 10000	–	–	–
O=C(Nc1ccc([N+](=O)[O-])cc1Cl)c1cc(Cl)ccc1O [NICLOSAMIDE]	1530	21	6.6	360	300	400	620	AUC(0-inf) [3]: 536 ng·h/mL; Vz [4]: 0.0025 mg/ng/mL; AUC(0-t) [5]: 536 ng·h/mL; IC50 (Bone marrow cell): > 10000 nM; Cp [6]: 0.12 ng/mL; Vdss [7]: 0.0015 mg/ng/mL; MRT inf [9]: 24.2 min; half-life [10]: 33.6 min
O=C(Nc1ccc(Cl)c(Br)c1)c1cc(Cl)ccc1O	–	–	–	680	780	1350	3070	–
O=C(Nc1cc(C(F)(F)F)cc(C(F)(F)F)c1)c1cc(F)ccc1O	–	–	–	470	320	500	620	–
N#Cc1ccc(NC(=O)c2ccc3cccnc3c2O)c(C#N)c1	–	–	–	3770	890	270	350	–
N#Cc1ccc(NC(=O)c2ccc3cccnc3c2O)cc1	–	124	157	2320	370	180	130	AUC(0-inf) [3]: 4090 ng·h/mL; Vz [4]: 0.00098 mg/ng/mL; AUC(0-t) [5]: 4070 ng·h/mL; IC50 (Bone marrow cell): 3070 nM; Activity (HL-60 [13]): 6.3%; FI (HL-60 [23]): 875.33; inhibition (Homo sapiens [14]): inactive; Vdss [7]: 0.00022 mg/ng/mL; Activity (HL-60 [15]): 17.3%; CL [17]: 0.00049 mg/ng/mL/h; inhibition (Homo sapiens [19]): inactive; MRT inf [9]: 27.5 min; Activity (HL-60 [21]): 33.7%; Activity (HL-60 [22]): 3%; half-life [10]: 83.4 min
O=C(Nc1cc(C(F)(F)F)cc(C(F)(F)F)c1)c1cc(Cl)ccc1O [IMD-0354]	–	–	–	500	160	480	630	–
N#Cc1ccc(NC(=O)c2ccc3cccnc3c2O)c(F)c1	–	–	–	3260	730	420	370	–
O=C(Nc1cc(C(F)(F)F)cc(C(F)(F)F)c1)c1ccc(-c2ccccc2)cc1O	–	–	–	860	1140	1240	1580	–
O=C(Nc1ccc(OC(F)(F)F)cc1Cl)c1cc(Cl)ccc1O	–	–	–	620	650	880	1350	–

Further lines, with some results ahead:

IC50 [1] [nM]	half-life [8] [min]	half-life [11] [min]	SMILES	IC50 (KG-1) [nM]	IC50 (HL-60 [2]) [nM]	IC50 (Jurkat) [nM]	IC50 (NALM-6) [nM]	further results
3030	–	–	N#Cc1ccc(NC(=O)c2cc(Br)ccc2O)cc1	1290	620	–	–	–
> 7000	–	–	COc1ccc(O)c(C(=O)Nc2ccc(C#N)cc2)c1	> 10000	> 10000	–	–	–
> 7000	–	–	N#Cc1ccc(NC(=O)c2ccc3ccccc3c2)cc1	> 10000	> 10000	–	–	–
3990	–	–	N#Cc1ccc(NC(=O)c2cc(Cl)ccc2O)cc1	1860	700	–	–	–
4030	44.9	5.5	N#Cc1ccc(NC(=O)c2cc3ccccc3cc2O)cc1	–	1580	–	–	IC50 (Bone marrow cell): > 10000 nM
1520	–	–	O=C(Nc1ccc([N+](=O)[O-])cc1Cl)c1cc(F)ccc1O	490	280	530	910	–
> 7000	–	–	N#Cc1ccc(C(=O)Nc2cc3ccccc3cc2O)cc1	> 10000	> 10000	–	–	–
1550	159	159	O=C(Nc1cc(C(F)(F)F)cc(C(F)(F)F)c1)c1cc(Br)c(-c2ccccc2)cc1O	300	430	680	840	AUC(0-inf) [3]: 2330 ng·h/mL; Vz [4]: 0.003 mg/ng/mL; AUC(0-t) [5]: 2250 ng·h/mL; Activity (HL-60 [12]): 69.77%; IC50 (Bone marrow cell): > 10000 nM; Cp [6]: 19 ng/mL; Activity (HL-60 [13]): 8.8%; inhibition (Homo sapiens [14]): Active; Vdss [7]: 0.00087 mg/ng/mL; Activity (HL-60 [15]): 58.1%; inhibition (Homo sapiens [16]): Active; CL [17]: 0.00086 mg/ng/mL/h; Activity (HL-60 [18]): 14.37%; inhibition (Homo sapiens [19]): Active; Activity (HL-60 [20]): 1.23%; MRT inf [9]: 61 min; Activity (HL-60 [21]): 14.27%; Activity (HL-60 [22]): 30.9%; half-life [10]: 123 min
2530	159	31.8	O=C(Nc1cc(C(F)(F)F)cc(C(F)(F)F)c1)c1ccc(Cl)cc1O	620	200	570	850	inhibition (Homo sapiens [16]): Active
1240	52	29.1	O=C(Nc1cc(C(F)(F)F)cc(C(F)(F)F)c1)c1cc(Br)ccc1O	300	290	350	590	IC50 (Bone marrow cell): > 10000 nM; inhibition (Homo sapiens [16]): Active

— ChEMBL document CHEMBL4385626, “SAR optimization studies on modified salicylamides as a potential treatment for acute myeloid leukemia through inhibition of the CREB pathway” (Bioorg Med Chem Lett, 2019)
